The target of data set [1] is T1, ATP-dependent 6-phosphofructokinase, muscle type (Oryctolagus cuniculus) (UniProt P00511).
T1 sequence (whole entry): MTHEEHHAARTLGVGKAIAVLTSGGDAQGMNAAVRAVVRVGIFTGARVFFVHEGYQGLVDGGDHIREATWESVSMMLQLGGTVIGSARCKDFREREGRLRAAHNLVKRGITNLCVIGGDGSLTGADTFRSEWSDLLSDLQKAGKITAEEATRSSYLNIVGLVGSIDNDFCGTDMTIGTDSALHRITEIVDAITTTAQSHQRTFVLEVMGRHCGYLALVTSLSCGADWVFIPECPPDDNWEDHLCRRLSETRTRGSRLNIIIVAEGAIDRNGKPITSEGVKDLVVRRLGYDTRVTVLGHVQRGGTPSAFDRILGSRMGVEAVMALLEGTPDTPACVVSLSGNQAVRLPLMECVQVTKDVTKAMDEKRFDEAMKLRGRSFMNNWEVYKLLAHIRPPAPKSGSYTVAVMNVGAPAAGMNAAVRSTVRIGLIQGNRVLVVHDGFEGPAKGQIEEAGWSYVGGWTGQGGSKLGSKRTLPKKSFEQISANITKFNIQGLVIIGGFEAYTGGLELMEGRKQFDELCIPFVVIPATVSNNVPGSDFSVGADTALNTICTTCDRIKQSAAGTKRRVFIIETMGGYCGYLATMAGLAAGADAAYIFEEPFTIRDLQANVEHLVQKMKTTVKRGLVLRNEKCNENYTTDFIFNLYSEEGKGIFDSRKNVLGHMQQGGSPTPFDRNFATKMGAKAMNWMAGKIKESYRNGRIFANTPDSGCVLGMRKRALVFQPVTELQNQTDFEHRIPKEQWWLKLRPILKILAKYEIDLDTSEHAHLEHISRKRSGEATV
The experiment in a line: Inhibition of recombinant rabbit muscle PFK expressed in PFK-deficient Escherichia coli DF1020DE3 using ATP/fructose 6 phosphate as substrate at 1 uM. The class given is tissue-based. To be noted: Muscle tissue.

A short description of data set [2]: Aqueous kinetic solubility of the compound. The class given is physicochemical. The settings on record: buffer; read-out: Kinetic_solubility.
Data set [3] concerns the target T2, ATP-dependent 6-phosphofructokinase (Trypanosoma cruzi) (UniProt Q4E657).
T2 sequence (whole entry): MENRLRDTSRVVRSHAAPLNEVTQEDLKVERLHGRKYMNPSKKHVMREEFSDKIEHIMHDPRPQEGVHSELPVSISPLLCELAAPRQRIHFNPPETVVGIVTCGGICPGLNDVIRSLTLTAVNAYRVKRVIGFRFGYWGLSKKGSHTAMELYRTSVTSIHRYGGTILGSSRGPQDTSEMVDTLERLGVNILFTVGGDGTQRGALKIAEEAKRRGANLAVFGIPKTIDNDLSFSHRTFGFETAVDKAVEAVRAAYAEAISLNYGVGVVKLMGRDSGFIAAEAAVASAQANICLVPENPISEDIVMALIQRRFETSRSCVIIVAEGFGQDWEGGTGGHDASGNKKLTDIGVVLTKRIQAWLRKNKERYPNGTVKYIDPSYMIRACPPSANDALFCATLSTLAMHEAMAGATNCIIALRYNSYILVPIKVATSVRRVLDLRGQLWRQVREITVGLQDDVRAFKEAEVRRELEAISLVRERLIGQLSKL
The experiment in a line: Inhibition of Trypanosoma cruzi PFK at 57 uM. In short, it runs like this:
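PFK activity is measured by coupling ADP production to ADP-Glo luciferase luminescence at end point. Percent inhibition is recorded at 57 μM, the highest concentration of the dose series, with at least 3 separate experiments averaged.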

Data set [4] addresses T3, ATP-dependent 6-phosphofructokinase (Trypanosoma brucei) (UniProt O15648).
T3 sequence (whole entry): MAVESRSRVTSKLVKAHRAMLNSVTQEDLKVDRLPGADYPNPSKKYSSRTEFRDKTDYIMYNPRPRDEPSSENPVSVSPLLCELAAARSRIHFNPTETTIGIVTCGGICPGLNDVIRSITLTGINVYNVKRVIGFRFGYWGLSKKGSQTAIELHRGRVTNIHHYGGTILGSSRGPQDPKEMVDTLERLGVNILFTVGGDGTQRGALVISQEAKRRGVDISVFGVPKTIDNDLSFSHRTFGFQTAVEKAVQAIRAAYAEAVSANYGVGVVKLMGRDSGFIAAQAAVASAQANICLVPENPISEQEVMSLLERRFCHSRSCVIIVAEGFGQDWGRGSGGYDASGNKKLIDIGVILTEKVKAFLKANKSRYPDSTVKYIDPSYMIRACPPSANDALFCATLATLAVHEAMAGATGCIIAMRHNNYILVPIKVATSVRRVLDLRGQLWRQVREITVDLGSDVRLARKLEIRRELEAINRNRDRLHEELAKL
The experiment in a line: Inhibition of Trypanosoma brucei PFK-mediated ADP production using ATP/fructose-6-phosphate as substrate at 57 uM by luciferase based luminescence assay. In short, it runs like this:
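Recombinant T. brucei PFK; ADP formed by the enzyme is converted to a luminescent signal by a modified luciferase ADP-Glo detection, read at end point.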

A short description of data set [5]: Cytotoxicity against human MRC5 cells assessed as intracellular ATP content after 72 hrs by Cell titer-Glo luminiscent assay. The class given is cell-based.
Data set [6] in a line: Metabolic stability in human plasma assessed as compound remaining after 2 hrs. The class given is ADME, cell-free. To be noted: read-out: Stability.
The target of data set [7] is T4, ATP-dependent 6-phosphofructokinase (Trypanosoma brucei, UniProt O15648).
T4 sequence (O15648 whole entry): T3 sequence (whole entry)
The experiment in a line: Competitive inhibition Trypanosoma brucei PFK using fructose-6-phosphate as substrate by Line-weaver Burk plot analysis. In short, it runs like this: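 Coupled biochemical PFK assay titrating F6P at several inhibitor levels (0, 1.5, 12.5, 50, 100 nM), ATP held saturating at 0.5 mM; initial velocities analysed by Lineweaver–Burk transformation, Ki from secondary plots.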

For data set [8], the target named is T4, ATP-dependent 6-phosphofructokinase. The data set can be described thus: Inhibition of Trypanosoma brucei PFK-mediated ADP production using ATP/fructose-6-phosphate as substrate by luciferase based luminescence assay. In short, it runs like this:
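Recombinant enzyme; ADP formed by PFK detected with modified luciferase (ADP-Glo) luminescent end-point in 1536-well format.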

The subject of data set [9] is Trypanosoma brucei brucei. The data set can be described thus: Antitrypanosomal activity against Trypanosoma brucei brucei Lister 427 assessed as cell viability at 1.3 to 33.3 ug/ml after 72 hrs by alamar blue assay. The class given is functional, organism-based. For orientation: Resazurin is reduced to fluorescent resorufin, in cell work by metabolically active cells.

Data set [10] can be described thus: Half life in rat liver microsomes. The class given is ADME.
In data set [11] the target is T5, ATP-dependent 6-phosphofructokinase (Trypanosoma cruzi, UniProt Q4E657).
T5 sequence (Q4E657 whole entry): T2 sequence (whole entry)
The experiment in a line: Inhibition of Trypanosoma cruzi PFK.

The nature of data set [12]: Metabolic stability in mouse plasma assessed as compound remaining after 2 hrs. The settings on record: read-out: Stability. The class given is ADME, cell-free.
Data set [13] addresses T4, ATP-dependent 6-phosphofructokinase. The data set can be described thus: Mixed type inhibition Trypanosoma brucei PFK using ATP as substrate by Line-weaver Burk plot analysis. In short, it runs like this:
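Coupled biochemical PFK assay titrating ATP at several inhibitor levels (0, 1.5, 12.5, 50, 100 nM), F6P held saturating at 2 mM; initial velocities analysed by Lineweaver–Burk transformation, Ki from secondary plots.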

Data set [14] deals with Trypanosoma brucei brucei. The experiment in a line: Antitrypanosomal activity against Trypanosoma brucei brucei Lister 427 assessed as cell viability after 72 hrs by alamar blue assay. The class given is functional. The settings on record: for pEC50: Lister 427, 72 h, read-out: ED50 (the source's name).
The nature of data set [15]: Half life in mouse liver microsomes. The class given is ADME, Microsome.
Data set [16] can be described thus: Half life in human liver microsomes. The class given is ADME. (In general: Liver microsomes are a subcellular fraction often used to study metabolism.)

Structures are written as SMILES. pEC50, pIC50, pKi: −log10 of the molar value. Values after ≈ are worked out from the molar mass of the structure shown. Active and inactive are the calls of the source.

As for `O=C(Cc1ccc(F)c(Cl)c1)Nc1ccc(S(=O)(=O)Nc2nncs2)cc1`, the inhibition result in data set [1] was “inactive”. Besides, the solubility kinetic in [2] is above 81 µg/mL. Besides, the inhibition in data set [3] and in data set [4] was above 80% in each case. In data set [5], the CC50 at 72 h is above 46 µM. The remaining at 2 h in [6] and in [12] was above 95% throughout. Further, the pKi in data set [7] is 7.28; in data set [13] it was 6.62. The pIC50 was 7.82 in data set [8] and 6.76 in [11]. Moreover, the result in data set [9] was inactive. This compound came in with a half-life in data set [10] above 30 min.
`Cc1cc(NS(=O)(=O)c2ccc(NC(=O)Cc3ccc(Cl)c(Cl)c3)cc2)no1`: the Activity entry in [14] is “Dose-dependent effect”. In addition, the pEC50 in data set [14] was 4.57. Besides, the solubility kinetic in data set [2] was found to be 23.3 µg/mL (≈ 52.9 µM). Also, the inhibition in data set [3] and in data set [4] was above 80% throughout. Besides, the CC50 at 72 h in [5] is above 46 µM. Moreover, the pIC50 is 6.39 in data set [8] and 6.64 in [11]. In addition, the half-life in [15] worked out at 408 min; in [10], 9.7 min.
Turning to `O=C(Cc1ccc(Cl)c(Cl)c1)Nc1ccc(S(=O)(=O)Nc2ccon2)cc1`, the Activity entry in data set [14] is “Dose-dependent effect”. Moreover, the pEC50 in [14] is 4.79. In addition, the solubility kinetic in data set [2] was above 81 µg/mL. Further, the inhibition in [3] and in data set [4] was above 80% each time. In addition, the CC50 at 72 h in data set [5] is above 46 µM. The remaining at 2 h in data set [6] and in [12] was above 95% throughout. Besides, the values for the pIC50 in [8] and in data set [11] were 6.43 and 6.89, respectively. Moreover, the half-life in data set [15] was 231 min; in data set [16], 330 min; in data set [10] it was above 30 min.
With `Cc1cc(NS(=O)(=O)c2cccc(NC(=O)Cc3ccc(Cl)c(Cl)c3)c2)no1`, the inhibition in data set [3] and in data set [4] was above 80% in each case. Further, the pIC50 in [8] and in data set [11] was 4.79 throughout.
Take `O=C(Cc1ccc(Cl)c(Cl)c1)Nc1ccc(S(=O)(=O)Nc2cccc(C(=O)O)c2)cc1`: the inhibition in data set [3] and in [4] was above 80% in each case. The pIC50 was 6.59 in data set [8] and 6.24 in data set [11].
`O=C(Cc1ccc(Cl)c(Cl)c1)Nc1ccc(S(=O)(=O)Nc2cc[nH]n2)cc1`: the inhibition in data set [3] and in data set [4] was above 80% each time. Further, the pIC50 in data set [8] was 6.28; in data set [11], 6.14.
Take `Cc1cc(NS(=O)(=O)c2ccc(NC(=O)Cc3cccc(Cl)c3)cc2)no1`: the inhibition in data set [3] and in [4] was above 80% each time. Moreover, the pIC50 in [8] is 5.14; in [11], 5.59.

Usually inhibition stands for the change of the read-out against control, counted positive when it falls. Broadly, the CC50 is the concentration that lowers cell viability or growth by half. As usually defined, the pKi is the Ki on a negative log10 scale, so that one unit is a factor of ten. A high value points to a low Ki. One may read the pIC50 as the IC50 on a negative log10 scale, so that one unit is a factor of ten. The low end stands for a high IC50, the high end for a low IC50. One may read the half-life as the time needed for the level to fall by half in the phase considered.

Values taken from ChEMBL document CHEMBL3108713, “Identification of ML251, a Potent Inhibitor of T. brucei and T. cruzi Phosphofructokinase” (ACS Med Chem Lett, 2014).
